Where two headings read alike, the source gives them in different places.
Columns and labels:
CYP2B6 = assay: CYP mRNA induction in human hepatocytes; assay type: in vitro ADME; conditions: 0.3, 3, 30 µM; 72 hours; 3 donors
[1] = mice; long-term (10 month) administration; ref Davies et al., 2011; cited from earlier work
CYP3A4 = assay: CYP mRNA induction in human hepatocytes; assay type: in vitro ADME; conditions: 0.3, 3, 30 µM; 72 hours; 3 donors
in vitro = conditions: both, human, plasma (pooled), pH 7.4
[2] = test system: Salmonella typhimurium TA 102; assay: Ames bacterial reverse mutation assay, pre-incubation method; assay type: cell-based
[3] = In vitro metabolism in cryopreserved hepatocytes; assay type: in vitro ADME; conditions: rabbit hepatocytes; 25 µM; 4 hours
[4] = test system: Salmonella typhimurium TA 100; assay type: cell-based; conditions: pre-incubation
CYP1A2 or CYP3A4 = assay: CYP mRNA induction in human hepatocytes, isoform not given; assay type: in vitro ADME; conditions: 0.3 µM; one donor; isoform not stated
[5] = test system: Salmonella typhimurium TA 1535; assay type: cell-based; conditions: pre-incubation
[6] = ref Davies et al., 2002; Zagol-Ikapitte et al., 2010a; cited from earlier work
[7] = test system: cryopreserved human hepatocytes; assay: Cytotoxicity; assay type: cell-based; conditions: 72 hours
Outline: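 Cryopreserved hepatocytes from three donors (1 male, 2 female, Caucasian, 43–59 y) were thawed, plated at 0.15 million cells/well on collagen-coated plates at 37°C in 5% CO2, medium-changed after 2–4 h attachment, and recovered overnight. Cells were exposed to 0.3, 3 or 30 µM test compound or 0.1% DMSO vehicle for 72 h, with medium renewed daily. MTS conversion to formazan was then read, in triplicate.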

hypertension = conditions: mice; ref Wu et al., 2016; cited from earlier work
[8] = test system: Salmonella typhimurium TA 1537; assay: Ames bacterial reverse mutation assay, plate incorporation method; assay type: cell-based
[9] = Red blood cell distribution in whole blood; assay type: in vitro ADME; conditions: male, Sprague-Dawley, rat, whole blood (EDTA)
[10] = test system: Salmonella typhimurium TA 1535; assay type: cell-based; conditions: plate incorporation
[11] = Plasma protein binding by equilibrium dialysis; assay type: in vitro ADME; conditions: male, Sprague-Dawley, rat, plasma, pH 7.4
plasma protein [12] = assay: Plasma protein binding by equilibrium dialysis; assay type: in vitro ADME; conditions: rat plasma, mean ± SE
memory deficits = conditions: mouse model of Alzheimer's disease; ref Davies et al., 2011; cited from earlier work
[13] = test system: Salmonella typhimurium TA 102; assay: Ames bacterial reverse mutation assay, plate incorporation method; assay type: cell-based
plasma protein [14] = conditions: human plasma, mean ± SE
[15] = −S9, 0.05 mg/plate as printed (third dose row)
[16] = +S9, 0.05 mg/plate as printed (third dose row)

CC(=O)O.NCc1ccccc1O [2-HOBA, 2-Hydroxybenzylamine acetate]
CYP2B6 mRNA induction (concentration-dependent >2-fold increase) (CYP2B6): no evidence of mRNA induction
body weight or survival [1]: did not affect body weight or survival
CYP3A4 mRNA induction (concentration-dependent >2-fold increase) (CYP3A4): no evidence of mRNA induction
fraction unbound at 4 h, 1 µM (in vitro): 0.921 ± 0.024
fraction unbound at 4 h, 10 µM (in vitro): 0.86
Mean plate counts (revertant colonies) ([2]; +S9, 0.05 mg/plate): 280.0±6.0
Mean plate counts (revertant colonies) ([2]; +S9, 0.15 mg/plate): 271.3±11.0
Mean plate counts (revertant colonies) ([2]; +S9, 0.5 mg/plate): 256.0±7.2
Mean plate counts (revertant colonies) ([2]; +S9, 1.5 mg/plate): 283.3±16.2
Mean plate counts (revertant colonies) ([2]; +S9, 5 mg/plate): 256.7±8.1
Change in revertant colony counts vs negative control (mutagenicity) ([2]; +S9 and −S9, all dose levels): No changes in revertant colony counts were observed
Mean plate counts (revertant colonies) ([2]; −S9, 0.05 mg/plate): 241.3±12.1
Mean plate counts (revertant colonies) [2, 15]: 236.0±15.6
Mean plate counts (revertant colonies) ([2]; −S9, 0.15 mg/plate): 232.7±3.1
Mean plate counts (revertant colonies) ([2]; −S9, 1.5 mg/plate): 250.0±12.5
Mean plate counts (revertant colonies) ([2]; −S9, 5 mg/plate): 250.7±14.0
principle metabolites observed [3]: salicylic acid (M1) and the glycoside conjugate metabolite of 2-HOBA
Mean plate counts (revertant colonies) ([4]; +S9, 0.05 mg/plate): 114.7±12.9
Mean plate counts (revertant colonies) ([4]; +S9, 0.15 mg/plate): 120.7±7.6
Mean plate counts (revertant colonies) ([4]; +S9, 0.5 mg/plate): 119.3±7.6
Mean plate counts (revertant colonies) ([4]; +S9, 1.5 mg/plate): 112.0±7.2
Mean plate counts (revertant colonies) ([4]; +S9, 5 mg/plate): 114.0±12.5
Change in revertant colony counts vs negative control (mutagenicity) ([4]; +S9 and −S9, all dose levels): No changes in revertant colony counts were observed
Mean plate counts (revertant colonies) ([4]; −S9, 0.05 mg/plate): 98.7±2.3
Mean plate counts (revertant colonies) [4, 15]: 103.7±1.5
Mean plate counts (revertant colonies) ([4]; −S9, 0.15 mg/plate): 96.7±6.1
Mean plate counts (revertant colonies) ([4]; −S9, 1.5 mg/plate): 94.7±4.2
Mean plate counts (revertant colonies) ([4]; −S9, 5 mg/plate): 105.3±6.1
percent induction relative to positive control induction level (CYP1A2 or CYP3A4): less than 5 % of positive control
Mean plate counts (revertant colonies) ([5]; +S9, 0.05 mg/plate): 12.0±2.0
Mean plate counts (revertant colonies) ([5]; +S9, 0.15 mg/plate): 12.0±1.0
Mean plate counts (revertant colonies) ([5]; +S9, 0.5 mg/plate): 14.3±2.1
Mean plate counts (revertant colonies) ([5]; +S9, 1.5 mg/plate): 12.3±0.6
Mean plate counts (revertant colonies) ([5]; +S9, 5 mg/plate): 11.7±2.1
Change in revertant colony counts vs negative control (mutagenicity) ([5]; +S9 and −S9, all dose levels): No changes in revertant colony counts were observed
Mean plate counts (revertant colonies) ([5]; −S9, 0.05 mg/plate): 12.7±1.5
Mean plate counts (revertant colonies) [5, 15]: 12.0±1.0
Mean plate counts (revertant colonies) ([5]; −S9, 0.15 mg/plate): 11.7±1.5
Mean plate counts (revertant colonies) ([5]; −S9, 1.5 mg/plate): 11.3±1.5
Mean plate counts (revertant colonies) ([5]; −S9, 5 mg/plate): 12.0±1.7
γKA scavenging rate relative to the rate of formation of γKA protein adducts [6]: 980 fold
% formazan absorbance relative to vehicle ([7]; all concentrations (0.3, 3, 30 µM), any donor): ≥ 94%
Formazan absorbance ([7]; donor 1, 0.3 µM): 0.82
Formazan absorbance (% of vehicle) ([7]; donor 1, 0.3 µM): 117 % of vehicle
Formazan absorbance ([7]; donor 1, 3 µM): 0.81
Formazan absorbance (% of vehicle) ([7]; donor 1, 3 µM): 115 % of vehicle
Formazan absorbance ([7]; donor 1, 30 µM): 0.75
Formazan absorbance (% of vehicle) ([7]; donor 1, 30 µM): 107 % of vehicle
Formazan absorbance ([7]; donor 2, 0.3 µM): 0.37
Formazan absorbance (% of vehicle) ([7]; donor 2, 0.3 µM): 94 % of vehicle
Formazan absorbance ([7]; donor 2, 3 µM): 0.38
Formazan absorbance (% of vehicle) ([7]; donor 2, 3 µM): 96 % of vehicle
Formazan absorbance ([7]; donor 2, 30 µM): 0.39
Formazan absorbance (% of vehicle) ([7]; donor 2, 30 µM): 100 % of vehicle
Formazan absorbance ([7]; donor 3, 0.3 µM): 0.64
Formazan absorbance (% of vehicle) ([7]; donor 3, 0.3 µM): 99 % of vehicle
Formazan absorbance ([7]; donor 3, 3 µM): 0.66
Formazan absorbance (% of vehicle) ([7]; donor 3, 3 µM): 102 % of vehicle
Formazan absorbance ([7]; donor 3, 30 µM): 0.67
Formazan absorbance (% of vehicle) ([7]; donor 3, 30 µM): 104 % of vehicle
Formazan absorbance ([7]; mean of 3 donors, 0.3 µM): 0.61
Formazan absorbance (% of vehicle) ([7]; mean of 3 donors, 0.3 µM): 103 % of vehicle
Formazan absorbance ([7]; mean of 3 donors, 3 µM): 0.62
Formazan absorbance (% of vehicle) ([7]; mean of 3 donors, 3 µM): 104 % of vehicle
Formazan absorbance ([7]; mean of 3 donors, 30 µM): 0.61
Formazan absorbance (% of vehicle) ([7]; mean of 3 donors, 30 µM): 103 % of vehicle
hypertension (hypertension): improved hypertension
Mean plate counts (revertant colonies) ([8]; +S9, 0.05 mg/plate): 6.3±0.6
Mean plate counts (revertant colonies) [8, 16]: 6.3±0.6
Mean plate counts (revertant colonies) ([8]; +S9, 0.15 mg/plate): 6.3±1.5
Mean plate counts (revertant colonies) ([8]; +S9, 1.5 mg/plate): 6.0±1.0
Mean plate counts (revertant colonies) ([8]; +S9, 5 mg/plate): 6.3±1.5
Change in revertant colony counts vs negative control (mutagenicity) ([8]; +S9 and −S9, all dose levels): No changes in revertant colony counts were observed
Mean plate counts (revertant colonies) ([8]; −S9, 0.05 mg/plate): 5.0±1.0
Mean plate counts (revertant colonies) [8, 15]: 5.3±0.6
Mean plate counts (revertant colonies) ([8]; −S9, 0.15 mg/plate): 5.0±0.0
Mean plate counts (revertant colonies) ([8]; −S9, 1.5 mg/plate): 5.7±1.2
Mean plate counts (revertant colonies) ([8]; −S9, 5 mg/plate): 6.0±1.0
Kp at 2 h, 1 µM [9]: 0.72 ± 0.1
Kp at 2 h, 10 µM [9]: 0.78
blood plasma ratio at 2 h, 1 µM [9]: 0.87 ± 0.05
blood plasma ratio at 2 h, 10 µM [9]: 0.9
Mean plate counts (revertant colonies) ([10]; +S9, 0.05 mg/plate): 9.3±1.5
Mean plate counts (revertant colonies) [10, 16]: 10.7±0.6
Mean plate counts (revertant colonies) ([10]; +S9, 0.15 mg/plate): 9.0±1.0
Mean plate counts (revertant colonies) ([10]; +S9, 1.5 mg/plate): 10.3±1.5
Mean plate counts (revertant colonies) ([10]; +S9, 5 mg/plate): 10.3±1.5
Change in revertant colony counts vs negative control (mutagenicity) ([10]; +S9 and −S9, all dose levels): No changes in revertant colony counts were observed
Mean plate counts (revertant colonies) ([10]; −S9, 0.05 mg/plate): 10.7±0.6
Mean plate counts (revertant colonies) [10, 15]: 10.7±1.2
Mean plate counts (revertant colonies) ([10]; −S9, 0.15 mg/plate): 11.0±1.0
Mean plate counts (revertant colonies) ([10]; −S9, 1.5 mg/plate): 10.7±1.2
Mean plate counts (revertant colonies) ([10]; −S9, 5 mg/plate): 11.0±1.0
fraction unbound at 4 h, 1 µM [11]: 0.76 ± 0.051
fraction unbound at 4 h, 10 µM [11]: 0.951
fb (bound fraction) (plasma protein [12]; 1 µM): 0.240 ± 0.051
fb (bound fraction) (plasma protein [12]; 10 µM): 0.049 ± 0.029
memory deficits (memory deficits): protection from memory deficits
Mean plate counts (revertant colonies) ([13]; +S9, 0.05 mg/plate): 302.7±11.4
Mean plate counts (revertant colonies) [13, 16]: 323.3±61.2
Mean plate counts (revertant colonies) ([13]; +S9, 0.15 mg/plate): 296.7±27.2
Mean plate counts (revertant colonies) ([13]; +S9, 1.5 mg/plate): 293.3±24.2
Mean plate counts (revertant colonies) ([13]; +S9, 5 mg/plate): 282.7±19.0
Change in revertant colony counts vs negative control (mutagenicity) ([13]; +S9 and −S9, all dose levels): No changes in revertant colony counts were observed
Mean plate counts (revertant colonies) ([13]; −S9, 0.05 mg/plate): 292.7±6.4
Mean plate counts (revertant colonies) [13, 15]: 279.3±14.2
Mean plate counts (revertant colonies) ([13]; −S9, 0.15 mg/plate): 287.3±24.0
Mean plate counts (revertant colonies) ([13]; −S9, 1.5 mg/plate): 297.3±6.4
Mean plate counts (revertant colonies) ([13]; −S9, 5 mg/plate): 328.0±63.2
fb (bound fraction) (plasma protein [14]; 1 µM): 0.079 ± 0.023
fb (bound fraction) (plasma protein [14]; 10 µM): 0.140 ± 0.022
